Results published in PubChem BioAssay AID1027 (Sanford-Burnham Center for Chemical Genomics, 2008).
The campaign covered roughly 200,000 compounds. Fewer than 10 were called active.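 How the source made its calls: active means luciferase activation factor, scaled between plate controls, of at least 2 with compound at 10 µM; inactive means the rest.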 A selection follows.

molecular target: Luciferin 4-monooxygenase (Photinus pyralis) (UniProt P08659); experiment: FLuc activators, initial screening, artefact control for FLuc-dependent activation tests, biochemical, ATPlite luminescence (AID 1027); settings: ATPlite luciferase biochemical, 10 min, at 10 µM, active compounds read high, 0 = ATP-free wells, 1 = DMSO control
Summary of the method: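 Assay system: Luciferase/luciferin detection reagent, cell-free biochemical luciferase assay / Also added: ATP substrate / Schedule: 10 min at ambient temperature / Measured by: luminescence measurement of luciferase light output / Benchmarks: low control with PBS replacing ATP, high control enzyme plus ATP without compound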

Chain of Luciferin 4-monooxygenase (Photinus pyralis) (P08659 whole entry, looked up): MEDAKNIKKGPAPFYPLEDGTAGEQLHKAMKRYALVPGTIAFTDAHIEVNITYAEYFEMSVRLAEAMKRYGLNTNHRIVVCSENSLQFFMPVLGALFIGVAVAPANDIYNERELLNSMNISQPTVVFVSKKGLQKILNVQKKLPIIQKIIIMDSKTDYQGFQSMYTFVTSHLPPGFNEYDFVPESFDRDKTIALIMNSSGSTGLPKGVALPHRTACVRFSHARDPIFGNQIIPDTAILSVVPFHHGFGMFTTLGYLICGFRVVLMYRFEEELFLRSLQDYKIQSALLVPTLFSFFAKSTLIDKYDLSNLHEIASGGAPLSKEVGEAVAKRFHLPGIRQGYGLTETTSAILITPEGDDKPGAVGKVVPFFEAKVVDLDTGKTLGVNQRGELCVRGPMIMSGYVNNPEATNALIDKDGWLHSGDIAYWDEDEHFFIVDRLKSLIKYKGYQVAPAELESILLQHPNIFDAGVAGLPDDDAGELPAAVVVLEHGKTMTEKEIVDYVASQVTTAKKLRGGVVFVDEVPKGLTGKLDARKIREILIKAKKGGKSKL

Activation factor, inactive:
COc1cc(OC)nc(N/N=C(\c2ccccc2)c2ccncc2)n1 1
CCn1ccnc1CN(C)Cc1nc(-c2ccc3c(c2)OCO3)no1 1
CCOC(=O)Cc1csc(SCC(=O)NC(C)C23CC4CC(CC(C4)C2)C3)n1 (configuration not stated) 1
COc1ccc(C(=O)NC(=S)Nc2ccccc2N2CCN(S(C)(=O)=O)CC2)cc1OC 1.1
N#C/C(=C(/O)COC(=O)COc1ccc(Cl)cc1)c1nc2ccccc2[nH]1 1
O=C(Nc1ccc([N+](=O)[O-])cc1)C1CC12CCC2 (configuration not stated) 1
COC(=O)c1c(C)oc2ccc(N(C(=O)Oc3ccccc3)S(=O)(=O)c3ccccc3)cc12 1.1
Cc1ccc(Cl)cc1NC(=S)N(CCN(C)C)Cc1cccs1 1.1
Cc1cc(/C=N/NC(N)=O)c(C)n1C1CCCCC1 1
COC(=O)C(C)N=Cc1ccccc1 (configuration not stated) 1.1
CN(c1ccccc1)S(=O)(=O)c1ccc(Cl)c(C(=O)NCCc2c[nH]c3ccccc23)c1 1
COc1cccc(OC)c1C(=O)NC(=S)NCc1ccco1 1
CCn1c(/C=C/Nc2ccccc2)[n+](CC)c2ccc(C(=O)OCC(F)(F)F)cc21 1
CCOc1ccc(NC(=S)N2CCC(N(C)CC3CCCO3)CC2)cc1 (configuration not stated) 1
Cc1nc(CN2CCN(C(=O)CCc3nnc(Cc4c[nH]c5ccccc45)o3)CC2)cs1 1
O=C(NCc1ccc(F)cc1)C(c1ccccc1)N(C(=O)c1csnn1)C1CC1 (configuration not stated) 1.1
Cc1ccc(CC2S/C(=C(/C#N)C(=O)N3CCOCC3)N(c3ccccc3)C2=O)cc1 (configuration not stated) 1.1
C/C=N/NC(=O)CCCC(=O)N/N=C/C 1
C/C(=N/NS(=O)(=O)c1ccccc1)c1ccc(NC(=O)C(F)(F)F)cc1 1
Cc1cc(OC(=O)c2ccccc2Cl)ccc1N1C(=O)CCC1=O 0.3
Cc1ccc(S(=O)(=O)N2CCN(CC(=O)N/N=C/c3ccc(Br)s3)CC2)cc1 1.1
O=C(c1ccc(S(=O)(=O)c2ccccc2)cc1)N1CCCCCC1 1
O=C1N/C(=C/c2cccs2)C(=O)N1Cc1ccc(F)cc1 1
CC1=CC=CN2C1=NC(=O)CC2(C)C(=O)N(CC(=O)NC1CCCC1)c1ccccc1C (configuration not stated) 1.1
Cc1cc(C)n(CCNC(=O)CC2C(=O)NCCN2Cc2ccc(C)o2)n1 (configuration not stated) 1
O=C(NNC(=S)NCCCN1CCOCC1)c1ccncc1 1.1
COc1cc(/C=C/C(=O)N2c3ccccc3Sc3ccc(C(F)(F)F)cc32)cc(OC)c1OC 1
CC(=O)Nc1ccc(NC(=S)NC(=O)c2ccc([N+](=O)[O-])c(C)c2)cc1 0.9
O=C(COC(=O)C1CCN(S(=O)(=O)c2ccc3c(c2)OCCO3)CC1)Nc1ccccc1OC(F)F 1
CCc1ccc(OCC(=O)OCC(=O)c2c(N)n(C)c(=O)n(C)c2=O)cc1 1.1
O=C(c1ccc(-c2ccccc2)cc1)C1CCCN(C(=O)c2cncs2)C1 (configuration not stated) 1.1
O=C(CSC1CC(=O)N(CCc2ccccc2)C1=O)Nc1ccc(Cl)cc1 (configuration not stated) 1
CC(=O)Nc1ccc(Nc2nc3c(S(=O)(=O)c4ccc(C)c(C)c4)nnn3c3ccccc23)cc1 1
COc1cccc(CNC(=O)Cc2csc(Nc3nc(=S)[nH]c4ccccc34)n2)c1 1.1
CCn1c(-c2ccncc2)n[nH]c1=S 1
O=C(COC(=O)c1cccc(Br)c1)Nc1cccc2c1C(=O)c1ccccc1C2=O 1
O=c1[nH]n2c(-c3ccccc3)nc(O)c2c2ccccc12 1
N/C(Cc1ccc([N+](=O)[O-])cc1)=N\OC(=O)C1CCCCC1 1
Cc1c(-c2cccc(Cl)c2)nc2ccccc2c1C(=O)OCC(=O)N(C)C1CCS(=O)(=O)C1 (configuration not stated) 1
COCCCNCCOCCOc1ccc(Cl)cc1Br 1
CC(=O)Nc1ccc(SCC(=O)Nc2ccccc2Oc2ccccc2)cc1 1
Cc1cc(Oc2ccc(Cl)cc2)nc(SCC(=O)c2ccccc2)n1 1
C/C(=N\Nc1ccc([N+](=O)[O-])cc1)c1ccc(-n2nncc2C(C)(C)C)cc1 1
Cc1cccc(C)c1NC(=O)CNC(=O)Cc1ccc(Br)cc1 1.1
Cc1ccc(C(=O)C(=S)N2CCOCC2)cc1 1.1
Cc1ccc(N(CCC(=O)O)S(=O)(=O)c2cccc(C(F)(F)F)c2)cc1 1
Cc1ccc(NN=Nc2nc3c([nH]2)c(=O)n(C)c(=O)n3C)cc1 1
O=C(N/N=C/c1ccc(Cl)cc1)c1nc2ccc([N+](=O)[O-])cc2c(=O)[nH]1 1
CC(=O)Nc1ccc(NC(=O)CSc2nnc(COc3ccccc3C)n2CC2CCCO2)cc1 (configuration not stated) 1
Fc1cc(Br)ccc1NC(=S)Nc1cccnc1 1.1
O=c1cc(CN2CCN(S(=O)(=O)/C=C/c3ccccc3)CC2)c2ccc(O)cc2o1 1
CC1(C)CN(c2ccc(-c3ccnc4ncnn34)cc2)C1=O 1
CN(C)CCOc1ccc(Cl)cc1C(C)(C)C 1.1
CCNC(=S)N1CCN(c2ncccn2)CC1 1
CCc1nnc(NS(=O)(=O)c2ccc(NC(=S)NC(=O)/C=C/c3cccs3)cc2)s1 1
COC(=O)C[n+]1cccc2ccccc21 1
Cc1cccc(N2CCN(C(=O)c3cccc(S(=O)(=O)N4CCc5ccccc5C4)c3)CC2C)c1 (configuration not stated) 1.1
CC(=O)NC(Cc1ccc(F)c(F)c1)C(=O)NC1CCN(C(=O)c2ccc(C)cc2)CC1 (configuration not stated) 1.1
CCCCN(CC)C(=O)c1ccccc1Oc1ccccc1 1
Cc1ccccc1C1CC(c2cccs2)=NN1S(C)(=O)=O (configuration not stated) 1.1
CCn1nc(C)cc1C(=O)N1CCCC(C(=O)c2cccc(OC)c2)C1 (configuration not stated) 0.9
C=C(C)c1cccc(C(C)(C)NC(=O)NCCN(CC)CC)c1 1
